Experiment [1] deals with Radical scavenging activity. The experiment is described as follows: Antioxidant activity assessed as DPPH free radical scavenging activity at 1 mM/ml after 30 mins. Type of experiment: functional. The method in brief: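 DPPH scavenging assay. 1 mM compound stock was mixed with DPPH in methanol (0.5 mL, 0.3 mM) in a 3 mL total mixture and left at room temperature for 30 min. Absorbance was read at 520 nm. Percent activity was calculated as [1 − OD test/OD control] × 100. BHA served as standard.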

For experiment [2], the system named is L-asparaginase (Erwinia carotovora). The experiment is described as follows: Binding affinity to Erwinia carotovora L-asparaginase by spectrophotometry. As to conditions: Pectobacterium carotovorum.
Experiment [3] shares this test system. The experiment is described as follows: Ratio of Vmax to Km for Erwinia carotovora L-asparaginase by Lineweaver-Burke plot. As to conditions: Pectobacterium carotovorum.

Active and inactive are the calls of the source. The calls are words filed in the database; no cut-off is given here.

In the case of `COc1ccc(CC(=S)N2CCOCC2)cc1OC`, the Activity in experiment [1] came out at 32.6%. Also, in experiment [2], the outcome was Active and the KA worked out at 0.985 µM. In addition, the Vmax/Km in experiment [3] was 13.3. On to `COc1ccc(CC(=S)N2CCOCC2)cc1`, for which the Activity in experiment [1] was 24.3%. Besides, in experiment [2], the outcome was Active and the KA was determined as 0.0851 µM. Besides, the Vmax/Km in experiment [3] worked out at 6.25. Consider `Cc1ccc(CC(=S)N2CCOCC2)cc1`, for which, in experiment [1], the Activity turned out to be 21.6%.

With `Nc1ccccc1CC(=S)N1CCOCC1`, the Activity in experiment [1] amounted to 0%. Take `S=C(Cc1ccc2ccccc2c1)N1CCOCC1`: the Activity in experiment [1] worked out at 0%. Still for that read-out and setting: next, `O=[N+]([O-])c1ccc(CC(=S)N2CCOCC2)cc1`: 0%. Regarding `S=C(Cc1ccc(Br)cc1)N1CCOCC1`, in experiment [1], the Activity came to 0%. Take `S=C(Cc1ccco1)N1CCOCC1`: the Activity in experiment [1] was determined as 0%. With `COc1ccc(O)c(C(C)(C)C)c1.COc1ccc(O)cc1C(C)(C)C`, the Activity in experiment [1] was found to be 72.3%. For the compound `Oc1ccccc1CC(=S)N1CCOCC1`, the Activity in experiment [1] was determined as 36.1%. In addition, the KA in experiment [2] stood at 0.625 µM. The Vmax/Km in experiment [3] is 4.04. With `S=C(CCCc1ccccc1)N1CCOCC1`, in experiment [1], the Activity was found to be 0%. With `S=C(Cc1ccccc1)N1CCOCC1`, in experiment [1], the Activity was determined as 24.3%. Regarding `S=C(Cc1ccc(OCc2ccccc2)cc1)N1CCOCC1`, the Activity in experiment [1] came out at 25.9%.
